ChEMBL document CHEMBL1139081, “Rational design, synthesis, and structure-activity relationship of benzoxazolones: new potent mglu5 receptor antagonists based on the fenobam structure” (Bioorg Med Chem Lett, 2007)
pIC50, pKi: −log10 of the molar value.

Assays:
[1] = biological target: T1, Metabotropic glutamate receptor 5 (Homo sapiens, UniProt P41594); experiment: Binding affinity to mGluR5
[2] = biological target: T1, Metabotropic glutamate receptor 5; experiment: Antagonist activity at mGluR5 assessed as inhibition of Ca2+ […] by FLIPR; type: functional
Mus musculus = species: Mus musculus; experiment: Decrease in stress-induced hyperthermia in NMRI mouse; type: functional; conditions: read-out: MED
Summary of the method: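 Stress-induced hyperthermia model of anxiety in NMRI mice, read as change in temperature (DT). Oral dosing at 10 and 30 mg/kg, vehicle 0.3% Tween 80 in 0.9% NaCl, 60 min pre-treatment. Each group compared to vehicle by independent t-test.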

[3] = Half life in rat; type: ADME, organism-based; conditions: in vivo
[4] = Clearance in rat; type: ADME, organism-based; conditions: in vivo
[5] = Volume of distribution in rat; type: ADME, organism-based; conditions: in vivo
[6] = Ratio of drug level in brain to plasma in rat after 3 hrs; type: ADME; conditions: brain and plasma
Summary of the method: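 Blood/brain partitioning checked 3 h after administration as brain-to-plasma concentration ratio; cerebrospinal fluid concentration also measured, expressed as percentage of plasma concentration.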

[7] = Oral bioavailability in rat; type: ADME, organism-based; conditions: in vivo

T1 sequence (P41594 whole entry): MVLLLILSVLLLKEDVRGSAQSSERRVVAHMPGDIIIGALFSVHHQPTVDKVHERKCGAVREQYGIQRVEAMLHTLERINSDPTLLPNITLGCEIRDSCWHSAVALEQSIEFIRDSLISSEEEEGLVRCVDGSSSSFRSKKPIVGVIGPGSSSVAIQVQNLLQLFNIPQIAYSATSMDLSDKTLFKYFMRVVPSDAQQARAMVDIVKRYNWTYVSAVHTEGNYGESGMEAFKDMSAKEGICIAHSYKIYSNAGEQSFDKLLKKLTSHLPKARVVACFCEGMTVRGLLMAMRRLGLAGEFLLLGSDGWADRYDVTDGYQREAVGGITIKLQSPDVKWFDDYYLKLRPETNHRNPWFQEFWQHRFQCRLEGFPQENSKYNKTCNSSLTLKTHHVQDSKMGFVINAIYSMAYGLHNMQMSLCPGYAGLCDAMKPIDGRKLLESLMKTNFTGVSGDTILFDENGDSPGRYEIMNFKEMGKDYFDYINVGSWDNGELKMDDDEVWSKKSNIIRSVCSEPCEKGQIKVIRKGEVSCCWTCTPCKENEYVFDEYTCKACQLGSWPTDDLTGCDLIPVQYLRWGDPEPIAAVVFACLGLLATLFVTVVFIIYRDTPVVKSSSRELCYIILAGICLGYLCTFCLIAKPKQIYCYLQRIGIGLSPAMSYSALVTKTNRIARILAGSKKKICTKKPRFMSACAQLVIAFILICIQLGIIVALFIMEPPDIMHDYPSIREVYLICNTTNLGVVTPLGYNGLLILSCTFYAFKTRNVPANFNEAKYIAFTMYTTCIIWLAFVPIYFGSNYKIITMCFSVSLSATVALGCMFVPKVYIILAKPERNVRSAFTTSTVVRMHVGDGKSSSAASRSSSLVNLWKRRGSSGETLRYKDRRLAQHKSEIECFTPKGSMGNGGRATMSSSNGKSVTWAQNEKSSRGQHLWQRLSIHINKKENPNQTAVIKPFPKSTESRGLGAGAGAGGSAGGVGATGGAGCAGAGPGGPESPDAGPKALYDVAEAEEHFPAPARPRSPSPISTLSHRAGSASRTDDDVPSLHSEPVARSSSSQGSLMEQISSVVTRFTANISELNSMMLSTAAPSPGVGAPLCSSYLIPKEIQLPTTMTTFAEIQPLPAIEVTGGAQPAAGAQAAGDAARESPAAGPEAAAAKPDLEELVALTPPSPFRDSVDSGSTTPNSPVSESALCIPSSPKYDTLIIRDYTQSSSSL

Row | pKi [1] | SMILES | further results
1 | < 5.00 | O=C(Nc1cccc(Cl)c1)c1cccc2[nH]c(=O)oc12 | 
2 | 6.40 | O=C1Cc2cccc(C(=O)Nc3cccc(Cl)c3)c2N1 | 
3 | 6.31 | O=C(Nc1cccc(C(F)(F)F)c1)c1cccc2oc(=O)[nH]c12 | 
4 | 6.60 | O=C(Nc1ccccn1)c1cccc2oc(=O)[nH]c12 | 
5 | 7.17 | O=C(Nc1cccc(Cl)c1)c1cccc2oc(=O)[nH]c12 | pIC50 [2]: 6.71
6 | 6.49 | N#Cc1cccc(NC(=O)c2cccc3oc(=O)[nH]c23)c1 | 
7 | 5.41 | O=C(Nc1cccc(Cl)c1)c1cccc2[nH]c(=O)[nH]c12 | 
8 | 5.54 | O=C1COc2cccc(C(=O)Nc3cccc(Cl)c3)c2N1 | 
9 | 5.42 | O=C(Nc1ccc(Cl)cc1)c1cccc2oc(=O)[nH]c12 | 
10 | 6.96 | Cc1cccc(NC(=O)c2cccc3oc(=O)[nH]c23)c1 | pIC50 [2]: 6.98
11 | < 5.00 | CC(=O)Nc1ccccc1C(=O)Nc1cccc(Cl)c1 | 
12 | 5.71 | Cc1nccc(NC(=O)c2cccc3oc(=O)[nH]c23)n1 | 
13 | < 5.00 | O=C(Nc1cccc(Cl)c1)c1cccc2nn[nH]c12 | 
14 | 5.66 | O=C(Nc1ccccc1)c1cccc2oc(=O)[nH]c12 | 
15 | < 5.00 | O=C(Nc1cc(Cl)cc(Cl)c1)c1cccc2oc(=O)[nH]c12 | 
16 | < 5.00 | Cn1c(=O)[nH]c2c(C(=O)Nc3cccc(Cl)c3)cccc21 | 
17 | 5.51 | Cc1cc(NC(=O)c2cccc3oc(=O)[nH]c23)ccn1 | 
18 | < 5.00 | O=C(Nc1cccc(Cl)c1)c1cccc2nc[nH]c12 | 
19 | < 5.00 | O=C(Nc1ccccc1Cl)c1cccc2oc(=O)[nH]c12 | 
20 | 5.41 | COc1cccc(NC(=O)c2cccc3oc(=O)[nH]c23)c1 | 
21 | 7.25 | O=C(Nc1cccc(Br)c1)c1cccc2oc(=O)[nH]c12 | pIC50 [2]: 7.03
22 | 7.02 | Cc1cccc(NC(=O)c2cccc3oc(=O)[nH]c23)n1 | minimal effective dose (Mus musculus): 10 mg/kg; half-life [3]: 13.2 min; pIC50 [2]: 7.22; clearance [4]: 8.2 mL/min/kg; Vd [5]: 0.18 L/kg; Kp at 3 h [6]: 0.06; bioavailability [7]: 64%
23 | 5.41 | O=C(Nc1cccc(Cl)c1)c1cccc2cc[nH]c12 | 
24 | 6.60 | Cc1nc(NC(=O)c2cccc3oc(=O)[nH]c23)cs1 | 
